Assay results from paper PMC10795035 (ACS Omega, 2024).

Assays:
[1] = Control incubation in enzyme-free reaction buffer pH 6.0; assay type: physicochemical; settings: enzyme free buffer pH 6.0, 37 °C, 24 h, 183 μM conjugate, RP-HPLC, n = 3
Procedure, shortened: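 Enzyme-free control run alongside the cathepsin B cleavage assay. Reaction buffer was 150 mM sodium acetate, 12 mM EDTA and 24 mM DTT, pH 6.0. Conjugate was added from a DMSO stock to 183 μM final and incubated at 37 °C. Aliquots were taken over 0–24 h for RP-HPLC. Peak areas at the retention times of pure drug and conjugate tracked conjugate loss and free drug appearance.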

[2] = Stability in phosphate buffer saline pH 7.4; assay type: physicochemical; settings: PBS pH 7.4 with 2% DMSO, 196 μM conjugate, 37 °C, 0-24 h, HPLC, n = 3
Procedure, shortened: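 Conjugate in PBS pH 7.4 with 2% DMSO, 196 μM final, held at 37 °C. Aliquots were withdrawn at time points over 0–24 h and analysed by HPLC. Results were plotted as areas of intact conjugate and of released free drug over time (n = 3).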

U87MG cells = test: XTT cytotoxicity assay; assay type: cell-based, Human; settings: for cytotoxicity on U87MG cells at 24 h: XTT assay, 24 h exposure, 5-160 nM, n = 4
Procedure, shortened: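 U87MG cells were kept in EMEM with 10% FBS and 1% penicillin–streptomycin at 37 °C, 5% CO2. Cells were seeded at 1 × 10^4/well and treated after 24 h with 5–160 nM test compound at 37 °C. At 24 and 72 h, XTT with electron coupling reagent was added for 3 h, then A450 was read. Values were normalized to untreated cells. Controls were 0.05% DMSO and medium. Mean ± SD, n = 4. IC50 from concentration–response curve fit.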

[3] = cited from earlier work
[4] = tested on: U87MG cells with transferrin receptors blocked by excess T7-PEG4-N3; test: T7 competition assay: transferrin receptor blocking studies; assay type: cell-based; settings: Homo sapiens, U-87 MG, read-out: IC50 at 72 h in TfR-blocked U87MG cells
Procedure, shortened: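 U87MG cells were seeded at 1 × 10^4/well and grown 24 h. Medium was replaced with medium containing a 10-fold molar excess of azido-PEG4-T7 peptide relative to conjugate for 1 h. Cells were then exposed to 5–160 nM test compound. Controls were medium, 0.05% DMSO and peptide alone. XTT read-out at 72 h, A450 relative to controls, n = 4. IC50 from concentration–response curve fit.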

TfR = settings: cited from earlier work

Compound: CCc1c2c(nc3ccc(OCc4ccc(NC(=O)[C@H](C)NC(=O)[C@@H](NC(=O)CCCCCNC(=O)COCCOCCOCCNC(=O)CCCCC(=O)N5Cc6ccccc6-c6c(nnn6CCOCCOCCOCCOCCC(=O)N[C@@H](Cc6c[nH]cn6)C(=O)N[C@@H](C)C(=O)N[C@H](C(=O)N[C@@H](Cc6ccc(O)cc6)C(=O)N6CCC[C@H]6C(=O)N[C@@H](CCCNC(=N)N)C(=O)N[C@@H](Cc6c[nH]cn6)C(=O)O)[C@@H](C)CC)-c6ccccc65)C(C)C)cc4)cc13)-c1cc3c(c(=O)n1C2)COC(=O)[C@]3(O)CC [Compound T7-SN-38]
- release of free SN-38 in enzyme free buffer [1]: No free SN-38 was observed
- stability in phosphate-buffered saline [2]: very minimal decomposition or cleavage
- cytotoxicity on U87MG cells at 24 h (U87MG cells): did not exert pronounced cytotoxicity

Compound: CCc1c2c(nc3ccc(O)cc13)-c1cc3c(c(=O)n1C2)COC(=O)[C@]3(O)CC [SN-38, 7-Ethyl-10-hydroxycamptothecin]
- potency compared to irinotecan [3]: 100–1000 times
- IC50 [4]: 27.6 nM
- IC50 (U87MG cells; Homo sapiens, U-87 MG, 72 h, read-out: IC50 on U87MG cells at 72 h): 26.4 nM
- cytotoxicity on U87MG cells at 24 h (U87MG cells): did not exert pronounced cytotoxicity

Compound: His-Ala-Ile-Tyr-Pro-Arg-His [T7 peptide]
- binding affinity for TfR relative to Tf (TfR): comparable to that of Tf
